Data from ChEMBL document CHEMBL1130251, “Enzymatic properties of the unnatural beta-L-enantiomers of 2',3'-dideoxyadenosine and 2',3'-didehydro-2',3'-dideoxyadenosine” (J Med Chem, 1997).

Legend:
[1] = Half life of the compound; assay type: ADME
Summary of the method: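 Deamination by calf intestinal mucosa adenosine deaminase (type VIII) at 37 °C in 50 mM phosphate buffer pH 7.5. Substrate 20–80 μM with 0.01–1 unit of enzyme depending on substrate. Conversion followed over time by HPLC on C-18 with a phosphate pH 6 / acetonitrile gradient, which also confirmed the deaminated nucleoside as sole product.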

[2] = target: T1, Adenosine deaminase (Bos taurus, UniProt P56658); experiment: inhibitory activity against Adenosine deaminase
T1 sequence (P56658 whole entry): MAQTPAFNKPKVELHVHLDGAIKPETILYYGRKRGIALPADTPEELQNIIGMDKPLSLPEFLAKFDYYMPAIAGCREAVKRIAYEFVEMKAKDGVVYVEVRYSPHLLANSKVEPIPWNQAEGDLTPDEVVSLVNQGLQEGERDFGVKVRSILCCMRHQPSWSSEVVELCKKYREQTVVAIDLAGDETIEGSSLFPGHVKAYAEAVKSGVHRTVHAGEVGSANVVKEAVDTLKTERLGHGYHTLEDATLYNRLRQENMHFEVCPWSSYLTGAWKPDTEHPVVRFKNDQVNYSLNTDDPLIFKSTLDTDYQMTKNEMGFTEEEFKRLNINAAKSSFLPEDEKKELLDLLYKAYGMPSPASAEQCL
Summary of the method: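 Adenosine deaminase (calf intestinal mucosa, type VIII) at 37 °C in 50 mM phosphate pH 7.5. Substrate tests used 20–80 μM nucleoside and 0.01–1 unit enzyme, with HPLC product analysis. Inhibition was read by UV spectrometry with adenosine 20–100 μM. Ki was taken from Lineweaver–Burk plots assuming competitive inhibition.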

| half-life [1] | Ki [2] | Structure (SMILES) |
| --- | --- | --- |
| 74.4 h | – | Nc1ncnc2c1ncn2[C@H]1C=C[C@@H](CO)O1 |
| – | 120 µM | Nc1ncnc2c1ncn2[C@H]1CC[C@@H](CO)O1 |
